Measurements reported in ChEMBL document CHEMBL3046702, “Herbicidal, plant growth inhibitory, and cytotoxic activities of bismuthines containing aromatic heterocycles” (J Agric Food Chem, 2003).
Activity calls are given as the source filed them. The rule behind the calls is not given here.

What was measured:
Artemia salina [1] = experiment: Toxicity in Artemia salina (brine shrimp) larvae assessed as mortality at 100 uM; assay type: organism-based; details: in vivo
Summary of the method: (§1)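 Brine shrimp lethality test on *Artemia salina* larvae, run across several concentrations up to a top level of 1000 µM. Mortality was scored at each concentration, and LC50 values in µM were derived from the concentration–mortality data.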

Trifolium pratense [2] = experiment: Herbicidal activity against Trifolium pratense var. Kenland (red clover) assessed as inhibition of seed germination after 48 hr; assay type: functional, organism-based; details: read-out: I50
Lolium multiflorum [3] = experiment: Herbicidal activity against Lolium multiflorum var. Gulf (Italian ryegrass) assessed as inhibition of seed germination after 48 hr; assay type: functional, organism-based; details: read-out: I50
Artemia salina [4] = experiment: Toxicity in Artemia salina (brine shrimp) larvae assessed as mortality at 200 uM; assay type: organism-based; details: in vivo; summary of the method: as §1
Artemia salina [5] = experiment: Toxicity in Artemia salina (brine shrimp) larvae assessed as mortality; assay type: organism-based; details: in vivo; summary of the method: as §1
Phaseolus vulgaris [6] = experiment: Herbicidal activity against Phaseolus vulgaris assessed as inhibition of seed respiration during germination; assay type: functional, organism-based; details: read-out: I50
Artemia salina [7] = experiment: Toxicity in Artemia salina (brine shrimp) larvae assessed as mortality at 500 to 1000 uM; assay type: organism-based; details: in vivo; summary of the method: as §1
Phaseolus vulgaris [8] = experiment: Herbicidal activity against Phaseolus vulgaris assessed as inhibition of mitochondrial oxygen uptake; assay type: functional, organism-based; details: read-out: I50
Artemia salina [9] = experiment: Toxicity in Artemia salina (brine shrimp) larvae assessed as mortality at 20 uM; assay type: organism-based; details: in vivo; summary of the method: as §1
Lactuca sativa [10] = experiment: Herbicidal activity against Lactuca sativa var.Roman (lettuce) assessed as inhibition of seed germination after 48 hr; assay type: functional, organism-based; details: read-out: I50
Trifolium pratense [11] = experiment: Herbicidal activity against Trifolium pratense var. Kenland (red clover) assessed as inhibition of seed respiration during germination after 72 hr by polarographic analysis; assay type: functional, organism-based; details: for IC50: read-out: I50
Summary of the method: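 Red clover seeds were exposed to the bismuthines during germination, with respiration followed over the imbibition time. Values were taken at 72 h as the concentration giving 50% inhibition of seed respiration, using means of three experiments.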

Physalis ixocarpa = experiment: Herbicidal activity against Physalis ixocarpa assessed as inhibition of seed respiration during germination after 72 hr by polarographic analysis; assay type: functional, organism-based
Lolium multiflorum [12] = experiment: Herbicidal activity against Lolium multiflorum var. Gulf (Italian ryegrass) seedlings assessed as root length rate at 0.5 uM after 48 hr relative to control; assay type: functional, organism-based
Summary of the method: (§2)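 Italian ryegrass seedlings grown with 0, 0.5, 1, 3, 5, 7.5 or 10 µM of each bismuthine. Shoot and root lengths were measured at 48 h and expressed as a percentage of the average untreated control length.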

Lactuca sativa [13] = experiment: Herbicidal activity against Lactuca sativa var.Roman (lettuce) seedlings assessed as shoot length at 10 uM after 120 hr (reference value: 27 to 31 mm); assay type: functional, organism-based
Lactuca sativa [14] = experiment: Herbicidal activity against Lactuca sativa var.Roman (lettuce) assessed as inhibition of seed germination at > 36.6 uM after 48 hr; assay type: functional, organism-based
Lolium multiflorum [15] = experiment: Herbicidal activity against Lolium multiflorum var. Gulf (Italian ryegrass) seedlings assessed as root length rate at 7.5 uM after 48 hr relative to control; assay type: functional, organism-based; summary of the method: as §2
Lactuca sativa [16] = experiment: Herbicidal activity against Lactuca sativa var.Roman (lettuce) seedlings assessed as seed germination rate at 7.5 uM after 48 hr relative to control; assay type: functional, organism-based
Lactuca sativa [17] = experiment: Herbicidal activity against Lactuca sativa var.Roman (lettuce) seedlings assessed as root length at 5 uM after 120 hr (reference value: 18 to 19 mm); assay type: functional, organism-based
Lolium multiflorum [18] = experiment: Herbicidal activity against Lolium multiflorum var. Gulf (Italian ryegrass) seedlings assessed as root length rate at 3 uM after 48 hr relative to control; assay type: functional, organism-based; summary of the method: as §2
Lolium multiflorum [19] = experiment: Herbicidal activity against Lolium multiflorum var. Gulf (Italian ryegrass) seedlings assessed as shoot length rate at 1 uM after 48 hr relative to control; assay type: functional, organism-based; summary of the method: as §2
Lactuca sativa [20] = experiment: Herbicidal activity against Lactuca sativa var.Roman (lettuce) assessed as inhibition of seed germination at > 48.8 uM after 48 hr; assay type: functional, organism-based
Lactuca sativa [21] = experiment: Herbicidal activity against Lactuca sativa var.Roman (lettuce) seedlings assessed as seed germination rate at 0.5 uM after 48 hr relative to control; assay type: functional, organism-based
Lolium multiflorum [22] = experiment: Herbicidal activity against Lolium multiflorum var. Gulf (Italian ryegrass) seedlings assessed as shoot length rate at 10 uM after 48 hr relative to control; assay type: functional, organism-based; summary of the method: as §2
Lolium multiflorum [23] = experiment: Herbicidal activity against Lolium multiflorum var. Gulf (Italian ryegrass) seedlings assessed as shoot length rate at 3 uM after 48 hr relative to control; assay type: functional, organism-based; summary of the method: as §2
Lactuca sativa [24] = experiment: Herbicidal activity against Lactuca sativa var.Roman (lettuce) seedlings assessed as root length at 25 uM after 120 hr (reference value: 18 to 19 mm); assay type: functional, organism-based
Lactuca sativa [25] = experiment: Herbicidal activity against Lactuca sativa var.Roman (lettuce) seedlings assessed as shoot length at 75 uM after 120 hr (reference value: 27 to 31 mm); assay type: functional, organism-based
Lolium multiflorum [26] = experiment: Herbicidal activity against Lolium multiflorum var. Gulf (Italian ryegrass) seedlings assessed as root length rate at 10 uM after 48 hr relative to control; assay type: functional, organism-based; summary of the method: as §2
Lactuca sativa [27] = experiment: Herbicidal activity against Lactuca sativa var.Roman (lettuce) seedlings assessed as seed germination rate at 5 uM after 48 hr relative to control; assay type: functional, organism-based
Lactuca sativa [28] = experiment: Herbicidal activity against Lactuca sativa var.Roman (lettuce) seedlings assessed as seed germination rate at 3 uM after 48 hr relative to control; assay type: functional, organism-based
Lactuca sativa [29] = experiment: Herbicidal activity against Lactuca sativa var.Roman (lettuce) seedlings assessed as root length at 50 uM after 120 hr (reference value: 18 to 19 mm); assay type: functional, organism-based
Lactuca sativa [30] = experiment: Herbicidal activity against Lactuca sativa var.Roman (lettuce) seedlings assessed as seed germination rate at 10 uM after 48 hr relative to control; assay type: functional, organism-based
Lactuca sativa [31] = experiment: Herbicidal activity against Lactuca sativa var.Roman (lettuce) seedlings assessed as root length at 75 uM after 120 hr (reference value: 18 to 19 mm); assay type: functional, organism-based
[32] = tested on: Radical scavenging activity; experiment: Antioxidant activity assessed as DPPH free radical scavenging activity at 5 to 100 uM after 30 min by TLC autographic assay; assay type: functional
Lactuca sativa [33] = experiment: Herbicidal activity against Lactuca sativa var.Roman (lettuce) seedlings assessed as shoot length at 5 uM after 120 hr (reference value: 27 to 31 mm); assay type: functional, organism-based
Trifolium pratense [34] = experiment: Herbicidal activity against Trifolium pratense var. Kenland (red clover) assessed as inhibition of seed germination at > 18.3 uM after 48 hr; assay type: functional, organism-based
Lactuca sativa [35] = experiment: Herbicidal activity against Lactuca sativa var.Roman (lettuce) seedlings assessed as root length at 10 uM after 120 hr (reference value: 18 to 19 mm); assay type: functional, organism-based
Lolium multiflorum [36] = experiment: Herbicidal activity against Lolium multiflorum var. Gulf (Italian ryegrass) assessed as inhibition of seed respiration during germination after 72 hr by polarographic analysis; assay type: functional, organism-based
Lolium multiflorum [37] = experiment: Herbicidal activity against Lolium multiflorum var. Gulf (Italian ryegrass) seedlings assessed as shoot length rate at 0.5 uM after 48 hr relative to control; assay type: functional, organism-based; summary of the method: as §2
Lolium multiflorum [38] = experiment: Herbicidal activity against Lolium multiflorum var. Gulf (Italian ryegrass) seedlings assessed as root length rate at 5 uM after 48 hr relative to control; assay type: functional, organism-based; summary of the method: as §2
[39] = tested on: Radical scavenging activity; experiment: Antioxidant activity assessed as DPPH free radical scavenging activity at 5 to 100 uM after 30 min by spectrophotometric analysis; assay type: functional
Summary of the method: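 DPPH reduction by the compounds was read spectrophotometrically at 517 nm after 30 min. 100% DMSO served as the blank and quercetin as the reference scavenger.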

Lolium multiflorum [40] = experiment: Herbicidal activity against Lolium multiflorum var. Gulf (Italian ryegrass) seedlings assessed as shoot length rate at 5 uM after 48 hr relative to control; assay type: functional, organism-based; summary of the method: as §2
Lactuca sativa [41] = experiment: Herbicidal activity against Lactuca sativa var.Roman (lettuce) seedlings assessed as seed germination rate at 1 uM after 48 hr relative to control; assay type: functional, organism-based
Lolium multiflorum [42] = experiment: Herbicidal activity against Lolium multiflorum var. Gulf (Italian ryegrass) seedlings assessed as shoot length rate at 7.5 uM after 48 hr relative to control; assay type: functional, organism-based; summary of the method: as §2
Lolium multiflorum [43] = experiment: Herbicidal activity against Lolium multiflorum var. Gulf (Italian ryegrass) seedlings assessed as root length rate at 1 uM after 48 hr relative to control; assay type: functional, organism-based; summary of the method: as §2
Lactuca sativa [44] = experiment: Herbicidal activity against Lactuca sativa var.Roman (lettuce) seedlings assessed as inhibition of seed germination at 5 uM after 48 hr; assay type: functional, organism-based
Lactuca sativa [45] = experiment: Herbicidal activity against Lactuca sativa var.Roman (lettuce) seedlings assessed as growth inhibition at 5 uM after 120 hr; assay type: functional, organism-based
Lactuca sativa [46] = experiment: Herbicidal activity against Lactuca sativa var.Roman (lettuce) seedlings assessed as shoot length at 25 uM after 120 hr (reference value: 27 to 31 mm); assay type: functional, organism-based
Lactuca sativa [47] = experiment: Herbicidal activity against Lactuca sativa var.Roman (lettuce) seedlings assessed as shoot length at 50 uM after 120 hr (reference value: 27 to 31 mm); assay type: functional, organism-based

TRIS(2-FURYL)BISMUTH [listing 1 of 2 here]
mortality (Artemia salina [1]): 50.9% | IC50 (Trifolium pratense [2]): 4.6 µM | IC50 (Lolium multiflorum [3]): 20 µM | mortality (Artemia salina [4]): 68.96% | LC50 (Artemia salina [5]): 99 µM | IC50 (Phaseolus vulgaris [6]): 1.1 µM | mortality (Artemia salina [7]): 100% | IC50 (Phaseolus vulgaris [8]): 10 µM | mortality (Artemia salina [9]): 12.28% | IC50 (Lactuca sativa [10]): 16.1 µM | IC50 (Trifolium pratense [11]): 6.3 µM

TRIS(2-FURYL)BISMUTH [listing 2 of 2 here]
inhibition (Physalis ixocarpa): Active | Activity (Lolium multiflorum [12]): 78% | Activity (Lactuca sativa [13]): 11 mm | inhibition (Lactuca sativa [14]): Active | Activity (Lolium multiflorum [15]): 44% | Activity (Lactuca sativa [16]): 35% | Activity (Lactuca sativa [17]): 32 mm | Activity (Lolium multiflorum [18]): 86% | Activity (Lolium multiflorum [19]): 75% | inhibition (Lactuca sativa [20]): 100% | Activity (Lactuca sativa [21]): 95% | Activity (Lolium multiflorum [22]): 24% | Activity (Lolium multiflorum [23]): 79% | Activity (Lactuca sativa [24]): 0 mm | Activity (Lactuca sativa [25]): 0 mm | Activity (Lolium multiflorum [26]): 30% | Activity (Lactuca sativa [27]): 70% | Activity (Lactuca sativa [28]): 80% | Activity (Lactuca sativa [29]): 0 mm | Activity (Lactuca sativa [30]): 35% | Activity (Lactuca sativa [31]): 0 mm | Activity [32]: Active | Activity (Lactuca sativa [33]): 24 mm | inhibition (Trifolium pratense [34]): 100% | Activity (Lactuca sativa [35]): 7 mm | inhibition (Lolium multiflorum [36]): inactive | Activity (Lolium multiflorum [37]): 82% | Activity (Lolium multiflorum [38]): 66% | Activity [39]: Active | Activity (Lolium multiflorum [40]): 55% | Activity (Lactuca sativa [41]): 95% | Activity (Lolium multiflorum [42]): 53% | Activity (Lolium multiflorum [43]): 70% | inhibition (Trifolium pratense [11]): Dose-dependent effect

TRIS(2-THIENYL)BISMUTH [listing 1 of 2 here]
IC50 (Trifolium pratense [2]): 12.4 µM | IC50 (Lolium multiflorum [3]): 36 µM | LC50 (Artemia salina [5]): > 1000 µM | IC50 (Phaseolus vulgaris [8]): 35 µM | IC50 (Lactuca sativa [10]): 49.7 µM | IC50 (Trifolium pratense [11]): 13.5 µM

TRIS(2-THIENYL)BISMUTH [listing 2 of 2 here]
inhibition (Physalis ixocarpa): Active | Activity (Lolium multiflorum [12]): 70% | Activity (Lactuca sativa [13]): 9 mm | Activity (Lolium multiflorum [15]): 50% | Activity (Lactuca sativa [16]): 70% | Activity (Lactuca sativa [17]): 36 mm | Activity (Lolium multiflorum [18]): 52% | Activity (Lolium multiflorum [19]): 82% | Activity (Lactuca sativa [21]): 90% | Activity (Lolium multiflorum [22]): 37% | Activity (Lolium multiflorum [23]): 71% | Activity (Lactuca sativa [24]): 3 mm | Activity (Lactuca sativa [25]): 0 mm | Activity (Lolium multiflorum [26]): 30% | Activity (Lactuca sativa [27]): 80% | Activity (Lactuca sativa [28]): 85% | Activity (Lactuca sativa [29]): 2 mm | Activity (Lactuca sativa [30]): 60% | inhibition (Lactuca sativa [44]): Active | Activity (Lactuca sativa [31]): 0 mm | Activity [32]: inactive | Activity (Lactuca sativa [33]): 33 mm | Activity (Lactuca sativa [35]): 5 mm | inhibition (Lolium multiflorum [36]): inactive | Activity (Lolium multiflorum [37]): 84% | Activity (Lolium multiflorum [38]): 76% | Activity [39]: Active | Activity (Lolium multiflorum [40]): 75% | Activity (Lactuca sativa [41]): 90% | Activity (Lolium multiflorum [42]): 46% | inhibition (Lactuca sativa [45]): 30% | Activity (Lactuca sativa [46]): 7 mm | Activity (Lolium multiflorum [43]): 88% | inhibition (Trifolium pratense [11]): Dose-dependent effect | Activity (Lactuca sativa [47]): 5 mm
